The structures appear in SMILES notation. Active and inactive are the calls of the source. The calls are words filed in the database; no cut-off is given here.

The target in assay [1] is T1, Follicle-stimulating hormone receptor (Homo sapiens) (UniProt P23945).
T1 sequence (whole entry): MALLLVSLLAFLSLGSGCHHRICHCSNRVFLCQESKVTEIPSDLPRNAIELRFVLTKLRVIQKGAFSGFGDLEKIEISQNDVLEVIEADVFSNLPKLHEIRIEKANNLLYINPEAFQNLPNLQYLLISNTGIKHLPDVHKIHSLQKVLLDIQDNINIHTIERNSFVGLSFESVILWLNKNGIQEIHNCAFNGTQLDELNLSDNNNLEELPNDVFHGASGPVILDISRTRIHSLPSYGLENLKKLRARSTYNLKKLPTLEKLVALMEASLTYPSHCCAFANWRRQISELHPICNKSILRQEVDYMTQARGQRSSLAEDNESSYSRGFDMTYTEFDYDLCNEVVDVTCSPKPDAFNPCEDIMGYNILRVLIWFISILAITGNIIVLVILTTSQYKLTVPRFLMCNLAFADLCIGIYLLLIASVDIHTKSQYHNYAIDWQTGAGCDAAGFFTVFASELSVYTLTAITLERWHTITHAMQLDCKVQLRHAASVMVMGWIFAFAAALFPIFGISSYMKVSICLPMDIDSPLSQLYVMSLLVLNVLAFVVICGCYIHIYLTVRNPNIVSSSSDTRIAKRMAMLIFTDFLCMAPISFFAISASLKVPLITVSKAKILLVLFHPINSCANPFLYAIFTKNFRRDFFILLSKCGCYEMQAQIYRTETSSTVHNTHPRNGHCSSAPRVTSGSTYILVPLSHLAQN
The assay is described as follows: Antagonist activity at human FSHR receptor expressed in CHO-K1 cells assessed as inhibition of FSH-induced luciferase activity at 10 uM by CRE-driven luciferase reporter gene assay relative to control.

In assay [2] the target is T2, Lutropin-choriogonadotropic hormone receptor (Homo sapiens, UniProt P22888). The assay is described as follows: Agonist activity at human LH receptor expressed in CHO-K1 cells assessed as stimulation of luciferase activity by CRE-driven luciferase reporter gene assay. The assay is classed as functional, cell-based. In a few lines:
(§1)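 EC50 or IC50 values were fitted from concentration–effect curves. Data come from two independent experiments, each run in duplicate, with SD generally below 0.3.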
In general terms: Reporter assays use an easily measured gene product as a stand-in for the process of interest.

Assay [3] concerns the target T3, Follicle-stimulating hormone receptor (Homo sapiens, UniProt P23945).
T3 sequence (P23945 whole entry): T1 sequence (whole entry)
The experiment in a line: Antagonist activity at human FSHR receptor expressed in CHO-K1 cells assessed as inhibition of FSH-induced luciferase activity by CRE-driven luciferase reporter gene assay relative to control.

The target of assay [4] is T2, Lutropin-choriogonadotropic hormone receptor. The assay is described as follows: Antagonist activity at human LH receptor expressed in CHO-K1 cells assessed as inhibition of LH-induced luciferase activity by CRE-driven luciferase reporter gene assay. The assay is classed as functional, cell-based.
Assay [5] has as its target T3, Follicle-stimulating hormone receptor. The experiment in a line: Agonist activity at human FSHR receptor expressed in CHO-K1 cells assessed as stimulation of luciferase activity by CRE-driven luciferase reporter gene assay. The assay is classed as functional, cell-based. An outline of the steps:
as §1

The target in assay [6] is T1, Follicle-stimulating hormone receptor (Homo sapiens). The assay is described as follows: Agonist activity at human FSHR receptor expressed in CHO-K1 cells assessed as stimulation of luciferase activity at 10 uM by CRE-driven luciferase reporter gene assay relative to control. The assay is classed as functional, cell-based.
The target is the same in assay [7]. The assay is described as follows: Agonist activity at human FSHR receptor expressed in CHO-K1 cells assessed as stimulation of luciferase activity by CRE-driven luciferase reporter gene assay relative to control. The assay is classed as functional, cell-based.

T2 sequence (P22888 whole entry): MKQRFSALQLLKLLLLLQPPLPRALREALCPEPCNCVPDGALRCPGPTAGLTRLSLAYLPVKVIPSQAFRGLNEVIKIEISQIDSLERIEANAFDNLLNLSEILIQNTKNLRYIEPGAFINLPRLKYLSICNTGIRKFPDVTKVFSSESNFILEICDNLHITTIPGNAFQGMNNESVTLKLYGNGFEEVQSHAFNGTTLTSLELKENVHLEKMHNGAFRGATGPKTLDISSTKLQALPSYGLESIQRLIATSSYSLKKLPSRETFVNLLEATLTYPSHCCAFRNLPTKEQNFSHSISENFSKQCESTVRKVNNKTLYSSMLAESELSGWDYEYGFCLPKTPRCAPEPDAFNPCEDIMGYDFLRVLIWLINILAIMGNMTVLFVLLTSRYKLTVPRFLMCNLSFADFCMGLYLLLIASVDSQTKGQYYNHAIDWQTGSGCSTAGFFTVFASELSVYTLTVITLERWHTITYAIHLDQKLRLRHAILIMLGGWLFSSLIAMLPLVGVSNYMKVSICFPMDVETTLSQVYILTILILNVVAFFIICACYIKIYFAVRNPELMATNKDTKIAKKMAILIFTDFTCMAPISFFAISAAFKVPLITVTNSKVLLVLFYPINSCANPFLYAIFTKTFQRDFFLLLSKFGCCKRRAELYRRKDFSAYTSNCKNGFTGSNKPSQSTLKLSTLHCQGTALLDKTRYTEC

In the case of `CSc1nc(-c2cccc(NCC(=O)NCc3cn(CCOCCOCCn4cc(COc5ccc([C@@]6(C)CC(C)(C)N(C(C)=O)c7ccc(NC(=O)c8ccc(-c9ccccc9)cc8)cc76)cc5)nn4)nn3)c2)c2c(N)c(C(=O)NC(C)(C)C)sc2n1`, the Imax in assay [1] turned out to be 73%. Moreover, the EC50 is 43 nM in assay [2] (read-out: EC50) and “Not Active” in assay [5] (cho-k1). In addition, the IC50 in assay [3] (read-out: IC50) amounted to 920 nM. In addition, in assay [4], the inhibition result was “inactive”.
Turning to `CSc1nc(-c2cccc(NCC(=O)NCc3cn(CCOCCn4cc(COc5ccc([C@]6(C)CC(C)(C)N(C(C)=O)c7ccc(NC(=O)c8ccc(-c9ccccc9)cc8)cc76)cc5)nn4)nn3)c2)c2c(N)c(C(=O)NC(C)(C)C)sc2n1`, the Emax in assay [6] was found to be 44%. Also, in assay [2] (read-out: EC50), the EC50 worked out at 80 nM. For the same molecule, the IC50 entry in assay [3] (cho-k1) is given as “Not Active”. In addition, the inhibition result in assay [4] was “inactive”.
In the case of `CSc1nc(-c2cccc(NCC(=O)NCc3cn(CCn4cc(COc5ccc([C@]6(C)CC(C)(C)N(C(C)=O)c7ccc(NC(=O)c8ccc(-c9ccccc9)cc8)cc76)cc5)nn4)nn3)c2)c2c(N)c(C(=O)NC(C)(C)C)sc2n1`, the maximum response (Emax) in assay [6] was 43%. Further, the EC50 in assay [2] (read-out: EC50) was found to be 24 nM. Also, the half-inhibitory concentration (IC50) result in assay [3] (cho-k1) is “Not Active”. In addition, the inhibition result in assay [4] is “inactive”.
As to `CSc1nc(-c2cccc(NCC(=O)NCc3cn(CCOCCOCCn4cc(COc5ccc([C@]6(C)CC(C)(C)N(C(C)=O)c7ccc(NC(=O)c8ccc(-c9ccccc9)cc8)cc76)cc5)nn4)nn3)c2)c2c(N)c(C(=O)NC(C)(C)C)sc2n1`, the Emax in assay [6] worked out at 18%. In addition, the EC50 in assay [2] (read-out: EC50) stood at 75 nM. In assay [3] (cho-k1), the IC50 entry was “Not Active”. Also, the inhibition entry in assay [4] is “inactive”.
For the molecule `CC(=O)N1c2ccc(NC(=O)c3ccc(-c4ccccc4)cc3)cc2[C@@](C)(c2ccc(OCc3cn(CCOCCOCCN=[N+]=[N-])nn3)cc2)CC1(C)C`, the EC50 result in assay [2] (cho-k1) and in assay [5] (cho-k1) was “Not Active” each time. The IC50 in assay [3] (read-out: IC50) stood at 324 nM. Besides, the inhibition result in assay [4] is “inactive”.
With `C#CCOc1ccc([C@@]2(C)CC(C)(C)N(C(C)=O)c3ccc(NC(=O)c4ccc(-c5ccccc5)cc4)cc32)cc1`, the EC50 entry in assay [2] (cho-k1) and in assay [5] (cho-k1) was “Not Active” in each case. Also, in assay [3] (read-out: IC50), the IC50 was 39 nM. Further, in assay [4], the inhibition entry is “inactive”.
Regarding `CSc1nc(-c2cccc(NCC(=O)NCc3cn(CCOCCOCCOCCOCCn4cc(COc5ccc([C@@]6(C)CC(C)(C)N(C(C)=O)c7ccc(NC(=O)c8ccc(-c9ccccc9)cc8)cc76)cc5)nn4)nn3)c2)c2c(N)c(C(=O)NC(C)(C)C)sc2n1`, the Imax in assay [1] came to 72%. Also, the EC50 was 55 nM in assay [2] (read-out: EC50) and “Not Active” in assay [5] (cho-k1). In assay [3] (read-out: IC50), the concentration for half-maximal inhibition (IC50) was 1020 nM. Besides, the inhibition entry in assay [4] was “inactive”.
As for `CSc1nc(-c2cccc(NCC(=O)NCc3cn(CCOCCOCCOCCOCCn4cc(COc5ccc([C@]6(C)CC(C)(C)N(C(C)=O)c7ccc(NC(=O)c8ccc(-c9ccccc9)cc8)cc76)cc5)nn4)nn3)c2)c2c(N)c(C(=O)NC(C)(C)C)sc2n1`, the Emax in assay [6] was 39%. In addition, the 50% effective concentration (EC50) in assay [2] (read-out: EC50) was found to be 39 nM. The IC50 result in assay [3] (cho-k1) is reported as “Not Active”. In addition, the inhibition entry in assay [4] was “inactive”.
`CSc1nc(-c2cccc(NCC(=O)NCc3cn(CCOCCOCCOCCn4cc(COc5ccc([C@@]6(C)CC(C)(C)N(C(C)=O)c7ccc(NC(=O)c8ccc(-c9ccccc9)cc8)cc76)cc5)nn4)nn3)c2)c2c(N)c(C(=O)NC(C)(C)C)sc2n1`: the Imax in assay [1] was 65%. Also, the EC50 was 61 nM in assay [2] (read-out: EC50) and “Not Active” in assay [5] (cho-k1). The 50% inhibitory concentration (IC50) in assay [3] (read-out: IC50) turned out to be 1660 nM. Moreover, in assay [4], the inhibition entry was “inactive”.
As to `CSc1nc(-c2cccc(NCC(=O)NCc3cn(CCOCCn4cc(COc5ccc([C@@]6(C)CC(C)(C)N(C(C)=O)c7ccc(NC(=O)c8ccc(-c9ccccc9)cc8)cc76)cc5)nn4)nn3)c2)c2c(N)c(C(=O)NC(C)(C)C)sc2n1`, in assay [1], the Imax amounted to 75%. Moreover, the values for the EC50 in assay [2] (read-out: EC50) and in assay [5] (cho-k1) were 27 nM and “Not Active”, respectively. For the same molecule, the inhibition entry in assay [4] was “inactive”.
Consider `C#CCNC(=O)CNc1cccc(-c2nc(SC)nc3sc(C(=O)NC(C)(C)C)c(N)c23)c1`, for which the values for the EC50 in assay [2] (read-out: EC50) and in assay [5] (read-out: EC50) were 1 nM and 126 nM, respectively. Besides, the IC50 result in assay [3] (cho-k1) was “Not Active”. Also, the inhibition result in assay [4] was “inactive”. Besides, the Emax in assay [7] is 78%.
Take `CSc1nc(-c2cccc(NCC(=O)NCc3cn(CCOCCOCCOCCn4cc(COc5ccc([C@]6(C)CC(C)(C)N(C(C)=O)c7ccc(NC(=O)c8ccc(-c9ccccc9)cc8)cc76)cc5)nn4)nn3)c2)c2c(N)c(C(=O)NC(C)(C)C)sc2n1`: the maximum response (Emax) in assay [6] worked out at 31%. In addition, in assay [2] (read-out: EC50), the EC50 was 57 nM. Also, the IC50 result in assay [3] (cho-k1) was “Not Active”. The inhibition entry in assay [4] is “inactive”.
Take `CSc1nc(-c2cccc(NCC(=O)NCc3cn(CCn4cc(COc5ccc([C@@]6(C)CC(C)(C)N(C(C)=O)c7ccc(NC(=O)c8ccc(-c9ccccc9)cc8)cc76)cc5)nn4)nn3)c2)c2c(N)c(C(=O)NC(C)(C)C)sc2n1`: in assay [1], the Imax stood at 65%. In addition, the figures for the EC50 in assay [2] (read-out: EC50) and in assay [5] (cho-k1) were 10 nM and “Not Active”, respectively. For the same molecule, in assay [4], the inhibition result was “inactive”.
With `CSc1nc(-c2cccc(NCC(=O)NCc3cn(CCOCCOCCN=[N+]=[N-])nn3)c2)c2c(N)c(C(=O)NC(C)(C)C)sc2n1`, the EC50 is 5 nM in assay [2] (read-out: EC50) and 397 nM in assay [5] (read-out: EC50). In assay [3] (cho-k1), the IC50 result is “Not Active”. For the same molecule, the inhibition entry in assay [4] was “inactive”. In assay [7], the Emax was 81%.

A word on the EC50: it is the concentration at which the effect is half-maximal. As usually defined, the IC50 is the concentration that gives 50% inhibition. The Emax is the greatest response seen or fitted, relative to the assay's reference.

For the origin of these results see ChEMBL document CHEMBL1649105, “Development of Selective LH Receptor Agonists by Heterodimerization with a FSH Receptor Antagonist” (ACS Med Chem Lett, 2011).
